The record followed here is ChEMBL document CHEMBL1154054, “Novel 4-(morpholin-4-yl)-N'-(arylidene)benzohydrazides: synthesis, antimycobacterial activity and QSAR investigations” (Eur J Med Chem, 2009).

Holding throughout (format): functional
Common to all, as to design: scale not given: the % may be the effect or the level left

In assay [1] the test system is Mycobacterium tuberculosis. The assay can be described thus: Antimycobacterial activity against Mycobacterium tuberculosis H37Rv assessed as reduction in relative light units at 0.5 ug/ml after 72 hrs by LRP assay. The method in brief: (§1)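 Luciferase reporter phage assay on M. tuberculosis (H37Rv, or clinical isolates resistant to S, H, R and E). Each sample had two drug-free controls and four drug concentrations, incubated 72 h at 37 °C. High-titer phAE129 phage plus 0.1 M CaCl₂ was added, then 4 h at 37 °C. Equal volume D-luciferin (0.3 mM, pH 4.5 citrate) was added; RLU integrated 10 s, duplicate mean; % RLU reduction vs control.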

The test system of assay [2] is Mycobacterium tuberculosis. Kind of assay: Antimycobacterial activity against Mycobacterium tuberculosis H37Rv assessed as reduction in relative light units at 10 ug/ml after 72 hrs by LRP assay. The procedure, abridged: as §1
Assay [3] relates to Mycobacterium tuberculosis. Kind of assay: Antimycobacterial activity against Mycobacterium tuberculosis H37Rv assessed as reduction in relative light units at 5 ug/ml after 72 hrs by LRP assay. The procedure, abridged:
as §1

In assay [4] the test system is Mycobacterium tuberculosis. Kind of assay: Antimycobacterial activity against Mycobacterium tuberculosis H37Rv assessed as reduction in relative light units at 0.05 ug/ml after 72 hrs by LRP assay. The procedure, abridged:
as §1

On to `COc1ccc(/C=N/NC(=O)c2ccc(N3CCOCC3)cc2)cc1`, for which the Activity is listed as 96.24% in assay [1], 97.18% in assay [2], 98.1% in assay [3] and 30.04% in assay [4].

Regarding `COc1cc(/C=N/NC(=O)c2ccc(N3CCOCC3)cc2)cc(OC)c1OC`, the Activity in assay [1] is on record as 96.51%; in assay [2], 97.77%; in assay [3], 97.59%; in assay [4] it was 49.68%.

As for `O=C(N/N=C/c1ccc(Cl)cc1)c1ccc(N2CCOCC2)cc1`, the Activity in assay [1] was found to be 98.02%; in assay [2], 99.26%; in assay [3], 98.38%; in assay [4] it was 78.09%.

Consider `CN(C)c1ccc(/C=N/NC(=O)c2ccc(N3CCOCC3)cc2)cc1`, for which the Activity is reported as 98.09% in assay [1], 98.82% in assay [2], 98.49% in assay [3] and 20.85% in assay [4].

As for `O=C(N/N=C/c1cccc([N+](=O)[O-])c1)c1ccc(N2CCOCC2)cc1`, the Activity is listed as 98.04% in assay [1], 98.4% in assay [2], 98.4% in assay [3] and 9.118% in assay [4].

`O=C(N/N=C\C=C\c1ccccc1)c1ccc(N2CCOCC2)cc1`: the Activity in assay [1] was found to be 98.96%; in assay [2], 97.32%; in assay [3], 97.82%; in assay [4], 63.16%.

For the compound `O=C(N/N=C/c1ccc(O)cc1)c1ccc(N2CCOCC2)cc1`, the Activity in assay [1] turned out to be 77.81%; in assay [2] it was 97.24%; in assay [3], 97.53%; in assay [4] it was 51.79%.

On to `Cc1ccc(/C=N/NC(=O)c2ccc(N3CCOCC3)cc2)cc1`, for which the Activity in assay [1] is recorded as 97.29%; in assay [2], 98.18%; in assay [3] it was 97.75%; in assay [4], 24.19%.

For `O=C(N/N=C1\C=CCO1)c1ccc(N2CCOCC2)cc1`, the Activity in assay [1] is recorded as 96.9%; in assay [2], 97.55%; in assay [3] it was 98.41%; in assay [4], 15.04%.

With `O=C(N/N=C/c1ccc(F)cc1)c1ccc(N2CCOCC2)cc1`, the Activity in assay [1] stood at 98.22%; in assay [2] it was 99.09%; in assay [3] it was 98.98%; in assay [4], 96.78%.

In the case of `NNC(=O)c1ccncc1` [ISONIAZID], the Activity worked out at 98.42% in assay [1], 98.99% in assay [2], 99.01% in assay [3] and 96% in assay [4].
